Experimental data gathered from unrelated publications.
Lines come from different studies, so protocols differ.
Target: Tyrosine-protein kinase CSK (CSK, Homo sapiens, UniProt P41240)

SMILES	assay	setting	remaining binding [%]
N#Cc1ccc(Nc2ccc3[nH]c(=O)[nH]c3c2)c(Cl)c1	cell-free assay, competition with immobilised ligand	1 µM	89
O=C(NCC1CCOCC1)c1n[nH]cc1NC(=O)c1c(F)cccc1F	binding, competition with immobilised ligand	1 µM	98
O=C(NCCCN1CCOCC1)c1ccc(Nc2ncc(Cl)c(-c3ccc(Cl)s3)n2)cc1	binding, competition with immobilised ligand	1 µM	86
CC1CCCN1c1nccc(-c2cnn3ncccc23)n1 (stereo not drawn)	binding	1 µM	100
O=C(NCCCN1CCOCC1)c1ccc(Nc2nccc(-c3cc4ccccc4s3)n2)cc1	binding, competition with immobilised ligand	1 µM	90
COc1ccnn2ncc(-c3ccnc(N(C)C)n3)c12	binding	1 µM	96
CNC(=O)[C@@H]1CC[C@@H](n2c(-c3ccc4cnccc4c3)nc3ccc(C(=O)NCc4cccc(C(N)=O)c4)cc32)C1	binding, competition with immobilised ligand	1 µM	100
Cc1cnc(Nc2ccc(C(=O)N3CCC(N4CCCC4)CC3)cc2)nc1-c1cc2ccccc2s1	binding, competition with immobilised ligand	1 µM	62
CN1CCN(c2cnc3c(C4CCN(C(=O)c5ccc(OC(F)(F)F)cc5N)CC4)ncnc3c2)CC1	cell-free assay, competition with immobilised ligand	1 µM	100
N[C@H]1CCN(c2nccc(-c3cnn4ncccc34)n2)C1	binding	1 µM	100
Cc1ccc(-n2nc(C(C)(C)C)cc2NC(=O)Nc2ccc(-n3c(N)c(C(N)=O)c4nc5ccccc5nc43)cc2)cc1	cell-free assay, competition with immobilised ligand	1 µM	0.9
FC(F)(F)Oc1cccc(-c2cnc3ccc(-c4ccncc4)nn23)c1	cell-free assay, competition with immobilised ligand	5 µM	86
Cc1cnn2ncc(-c3ccnc(N(C)C)n3)c2c1	binding	1 µM	99
C[C@H](NC(=O)c1cnc2n1[C@](C)(Cc1ccc(C#N)cc1)C(=O)N2c1cc(Cl)c(F)c(Cl)c1)C(=O)NC1(c2ccccn2)CC1	cell-free assay, competition with immobilised ligand	1 µM	100
c1cncc(-c2cccc(Nc3nccc(NC4CCCCC4)n3)c2)c1	binding, competition with immobilised ligand	10 µM	88
CS(=O)(=O)c1cc(C2(NC(=O)c3cncc4c3cnn4-c3ccc(F)cc3)CC2)ccn1	cell-free assay, competition with immobilised ligand	1 µM	95
CN(C)c1nccc(-c2cnn3ncccc23)n1	binding	1 µM	68
CCc1ccccc1C(=O)Nc1n[nH]c2c(C)c(F)c(C3C(C#N)=C(C)N(C)C(C)=C3C#N)cc12	cell-free assay, competition with immobilised ligand	1 µM	98
C[C@H]1CCN(c2nccc(-c3cnn4ncccc34)n2)C1	binding	1 µM	83
COc1ccc2c(c1)O[C@@H](c1ccc(OC)c(OC)c1)C[C@H]2NC(=O)C1(c2ccc3c(c2)OC(F)(F)O3)CC1	cell-free assay, competition with immobilised ligand	1 µM	87
COc1cnc(Nc2cccc(S(N)(=O)=O)c2)nc1N1CCN(c2ccccc2)C(=O)C1	binding, competition with immobilised ligand	1 µM	100
